Laboratory results: ChEMBL document CHEMBL1122702, “Radiohalogen-labeled imaging agents. 3. Compounds for measurement of brain blood flow by emission tomography” (J Med Chem, 1984)

Organism: Rattus norvegicus
Test: Ratio of distribution of the [131I]-labeled compound at 5 min in rat kidney over uptake in blood
Format: ADME, organism-based
Conditions: other tissue
Method in brief: (§1)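 Male Sprague-Dawley rats (200–300 g, fed ad libitum), ether-anesthetized, got a tail-vein bolus of 0.2 mL saline containing 10–20 μCi 131I compound and were decapitated at the stated time. Organs were weighed and gamma-counted against a serially diluted external standard. Organ/blood ratio was calculated from % dose per gram of organ. Animal numbers per time point were 1–4.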

Row | SMILES | Ratio
1 | COc1cc(CC(C)NCC2CC2)c(OC)cc1I (stereo not given) | 9.2

Organism: Rattus norvegicus
Test: Ratio of distribution of the [131I]-labeled compound at 5 min in rat liver over uptake in blood
Format: ADME, organism-based
Conditions: other tissue
Method in brief: as §1

Row | SMILES | Ratio
2 | COc1cc(CC(C)NCC2CC2)c(OC)cc1I (stereo not given) | 4.5

Organism: Rattus norvegicus
Test: The distribution of the 131 I-labeled compound at 5 min was evaluated in rat heart as Percent of injected dose per gram in the organ
Format: ADME, organism-based
Conditions: in vivo
Method in brief: (§2)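 Male Sprague-Dawley rats (200–300 g, free access to food and water), lightly ether-anesthetized and restrained, received a 0.2 mL saline tail-vein bolus of 10–20 μCi 131I-labeled compound. They were decapitated at the stated time, and organs were excised, weighed and gamma-counted. Percent injected dose was determined against a calibrated external standard made by serial dilution of the injectate. n = 1–4 rats.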

Row | SMILES | Dose
3 | COc1cc(CC(C)NCC2CC2)c(OC)cc1I (stereo not given) | 0.91%

Organism: Rattus norvegicus
Test: The distribution of the 131 I-labeled compound at 30 min was evaluated in rat brain as Percent of injected dose in the total organ
Format: ADME, organism-based
Conditions: in vivo, 0.5 h
Method in brief: as §2

Row | SMILES | Dose
4 | COc1cc(CC(C)NCC2CC2)c(OC)cc1I (stereo not given) | 0.35%

Organism: Rattus norvegicus
Test: The distribution of the 131 I-labeled compound at 5 min was evaluated in rat liver as Percent of injected dose per gram in the organ
Format: ADME, organism-based
Conditions: in vivo
Method in brief: as §2

Row | SMILES | Dose
5 | COc1cc(CC(C)NCC2CC2)c(OC)cc1I (stereo not given) | 0.55%

Organism: Rattus norvegicus
Test: Ratio of distribution of the [131I]-labeled compound at 30 min in rat brain over uptake in blood
Format: ADME, organism-based
Conditions: 0.5 h
Method in brief: as §1

Row | SMILES | Ratio
6 | COc1cc(CC(C)NCC2CC2)c(OC)cc1I (stereo not given) | 2.1

Organism: Rattus norvegicus
Test: The distribution of the 131 I-labeled compound at 5 min was evaluated in rat brain as Percent of injected dose in the total organ
Format: ADME, organism-based
Conditions: in vivo
Method in brief: as §2

Row | SMILES | Dose
7 | COc1cc(CC(C)NCC2CC2)c(OC)cc1I (stereo not given) | 0.62%

Organism: Rattus norvegicus
Test: The distribution of the 131 I-labeled compound at 5 min was evaluated in rat heart as Percent of injected dose in the total organ
Format: ADME, organism-based
Conditions: in vivo
Method in brief: as §2

Row | SMILES | Dose
8 | COc1cc(CC(C)NCC2CC2)c(OC)cc1I (stereo not given) | 0.71%

Organism: Rattus norvegicus
Test: Ratio of distribution of the [131I]-labeled compound at 30 min in rat lung over uptake in blood
Format: ADME, organism-based
Conditions: other tissue, 0.5 h
Method in brief: as §1

Row | SMILES | Ratio
9 | COc1cc(CC(C)NCC2CC2)c(OC)cc1I (stereo not given) | 26

Organism: Rattus norvegicus
Test: Ratio of distribution of the [131I]-labeled compound at 5 min in rat brain over uptake in blood
Format: ADME, organism-based
Conditions: not given
Method in brief: as §1

Row | SMILES | Ratio
10 | COc1cc(CC(C)NCC2CC2)c(OC)cc1I (stereo not given) | 2.8

Organism: Rattus norvegicus
Test: The distribution of the 131 I-labeled compound at 5 min was evaluated in rat liver as Percent of injected dose in the total organ
Format: ADME, organism-based
Conditions: in vivo
Method in brief: as §2

Row | SMILES | Dose
11 | COc1cc(CC(C)NCC2CC2)c(OC)cc1I (stereo not given) | 3.9%

Organism: Rattus norvegicus
Test: The distribution of the 131 I-labeled compound at 30 min was evaluated in rat lung as Percent of injected dose per gram in the organ
Format: ADME, organism-based
Conditions: in vivo, 0.5 h
Method in brief: as §2

Row | SMILES | Dose
12 | COc1cc(CC(C)NCC2CC2)c(OC)cc1I (stereo not given) | 2.4%

Organism: Rattus norvegicus
Test: The distribution of the 131 I-labeled compound at 30 min was evaluated in rat heart as Percent of injected dose per gram in the organ
Format: ADME, organism-based
Conditions: in vivo, 0.5 h
Method in brief: as §2

Row | SMILES | Dose
13 | COc1cc(CC(C)NCC2CC2)c(OC)cc1I (stereo not given) | 0.3%

Organism: Rattus norvegicus
Test: The distribution of the 131 I-labeled compound at 5 min was evaluated in rat kidney as Percent of injected dose in the total organ
Format: ADME, organism-based
Conditions: in vivo
Method in brief: as §2

Row | SMILES | Dose
14 | COc1cc(CC(C)NCC2CC2)c(OC)cc1I (stereo not given) | 2%

Organism: Rattus norvegicus
Test: The distribution of the 131 I-labeled compound at 5 min was evaluated in rat brain as Percent of injected dose per gram in the organ
Format: ADME, organism-based
Conditions: in vivo
Method in brief: as §2

Row | SMILES | Dose
15 | COc1cc(CC(C)NCC2CC2)c(OC)cc1I (stereo not given) | 0.33%

Organism: Rattus norvegicus
Test: The distribution of the 131 I-labeled compound at 5 min was evaluated in rat lung as Percent of injected dose per gram in the organ
Format: ADME, organism-based
Conditions: in vivo
Method in brief: as §2

Row | SMILES | Dose
16 | COc1cc(CC(C)NCC2CC2)c(OC)cc1I (stereo not given) | 7.8%

Organism: Rattus norvegicus
Test: The distribution of the 131 I-labeled compound at 5 min was evaluated in rat blood as Percent of injected dose per gram in the organ
Format: ADME, organism-based
Conditions: in vivo
Method in brief: as §2

Row | SMILES | Dose
17 | COc1cc(CC(C)NCC2CC2)c(OC)cc1I (stereo not given) | 0.12%

Organism: Rattus norvegicus
Test: The distribution of the 131 I-labeled compound at 30 min was evaluated in rat kidney as Percent of injected dose in the total organ
Format: ADME, organism-based
Conditions: in vivo, 0.5 h
Method in brief: as §2

Row | SMILES | Dose
18 | COc1cc(CC(C)NCC2CC2)c(OC)cc1I (stereo not given) | 1.7%

Organism: Rattus norvegicus
Test: The distribution of the 131 I-labeled compound at 30 min was evaluated in rat liver as Percent of injected dose per gram in the organ
Format: ADME, organism-based
Conditions: in vivo, 0.5 h
Method in brief: as §2

Row | SMILES | Dose
19 | COc1cc(CC(C)NCC2CC2)c(OC)cc1I (stereo not given) | 0.97%

Organism: Rattus norvegicus
Test: The distribution of the 131 I-labeled compound at 30 min was evaluated in rat liver as Percent of injected dose in the total organ
Format: ADME, organism-based
Conditions: in vivo, 0.5 h
Method in brief: as §2

Row | SMILES | Dose
20 | COc1cc(CC(C)NCC2CC2)c(OC)cc1I (stereo not given) | 8.9%

Organism: Rattus norvegicus
Test: The distribution of the 131 I-labeled compound at 5 min was evaluated in rat kidney as Percent of injected dose per gram in the organ
Format: ADME, organism-based
Conditions: in vivo
Method in brief: as §2

Row | SMILES | Dose
21 | COc1cc(CC(C)NCC2CC2)c(OC)cc1I (stereo not given) | 1.1%

Organism: Rattus norvegicus
Test: Ratio of distribution of the [131I]-labeled compound at 5 min in rat heart over uptake in blood
Format: ADME, organism-based
Conditions: other tissue
Method in brief: as §1

Row | SMILES | Ratio
22 | COc1cc(CC(C)NCC2CC2)c(OC)cc1I (stereo not given) | 7.6

Organism: Rattus norvegicus
Test: Ratio of distribution of the [131I]-labeled compound at 30 min in rat liver over uptake in blood
Format: ADME, organism-based
Conditions: other tissue, 0.5 h
Method in brief: as §1

Row | SMILES | Ratio
23 | COc1cc(CC(C)NCC2CC2)c(OC)cc1I (stereo not given) | 11

Organism: Rattus norvegicus
Test: Ratio of distribution of the [131I]-labeled compound at 30 min in rat heart over uptake in blood
Format: ADME, organism-based
Conditions: other tissue, 0.5 h
Method in brief: as §1

Row | SMILES | Ratio
24 | COc1cc(CC(C)NCC2CC2)c(OC)cc1I (stereo not given) | 3.3

Organism: Rattus norvegicus
Test: Ratio of distribution of the [131I]-labeled compound at 5 min in rat lung over uptake in blood
Format: ADME, organism-based
Conditions: other tissue
Method in brief: as §1

Row | SMILES | Ratio
25 | COc1cc(CC(C)NCC2CC2)c(OC)cc1I (stereo not given) | 65

Organism: Rattus norvegicus
Test: The distribution of the 131 I-labeled compound at 30 min was evaluated in rat blood as Percent of injected dose per gram in the organ
Format: ADME, organism-based
Conditions: in vivo, 0.5 h
Method in brief: as §2

Row | SMILES | Dose
26 | COc1cc(CC(C)NCC2CC2)c(OC)cc1I (stereo not given) | 0.09%

Organism: Rattus norvegicus
Test: Ratio of distribution of the [131I]-labeled compound at 30 min in rat kidney over uptake in blood
Format: ADME, organism-based
Conditions: other tissue, 0.5 h
Method in brief: as §1

Row | SMILES | Ratio
27 | COc1cc(CC(C)NCC2CC2)c(OC)cc1I (stereo not given) | 8.6

Organism: Rattus norvegicus
Test: The distribution of the 131 I-labeled compound at 30 min was evaluated in rat brain as Percent of injected dose per gram in the organ
Format: ADME, organism-based
Conditions: in vivo, 0.5 h
Method in brief: as §2

Row | SMILES | Dose
28 | COc1cc(CC(C)NCC2CC2)c(OC)cc1I (stereo not given) | 0.19%

Organism: Rattus norvegicus
Test: The distribution of the 131 I-labeled compound at 30 min was evaluated in rat kidney as Percent of injected dose per gram in the organ
Format: ADME, organism-based
Conditions: in vivo, 0.5 h
Method in brief: as §2

Row | SMILES | Dose
29 | COc1cc(CC(C)NCC2CC2)c(OC)cc1I (stereo not given) | 0.77%

Organism: Rattus norvegicus
Test: The distribution of the 131 I-labeled compound at 30 min was evaluated in rat heart as Percent of injected dose in the total organ
Format: ADME, organism-based
Conditions: in vivo, 0.5 h
Method in brief: as §2

Row | SMILES | Dose
30 | COc1cc(CC(C)NCC2CC2)c(OC)cc1I (stereo not given) | 0.23%
